# In ChEMBL document CHEMBL1139795, “Capped diaminopropionamide-glycine dipeptides are inhibitors of CC chemokine receptor 2 (CCR2)” (Bioorg Med Chem Lett, 2007):
# Legend:
# [1] = target: C-C chemokine receptor type 2 (Homo sapiens, UniProt P41597); experiment: Displacement of [125]MCP1 from CCR2 in human PBMCs
# Method in brief: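 Competition binding with 0.3 nM [125I]MCP-1 on human peripheral blood mononuclear cells at 23 °C. IC50 given as mean ± SD (n = 2) or mean ± SEM (n > 2). Single determinations are listed with n = 1.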
# [2] = target: T1, C-C chemokine receptor type 1 (Homo sapiens) (UniProt P32246); experiment: Inhibition of CCR1 at 10 uM
# T1 sequence (whole entry): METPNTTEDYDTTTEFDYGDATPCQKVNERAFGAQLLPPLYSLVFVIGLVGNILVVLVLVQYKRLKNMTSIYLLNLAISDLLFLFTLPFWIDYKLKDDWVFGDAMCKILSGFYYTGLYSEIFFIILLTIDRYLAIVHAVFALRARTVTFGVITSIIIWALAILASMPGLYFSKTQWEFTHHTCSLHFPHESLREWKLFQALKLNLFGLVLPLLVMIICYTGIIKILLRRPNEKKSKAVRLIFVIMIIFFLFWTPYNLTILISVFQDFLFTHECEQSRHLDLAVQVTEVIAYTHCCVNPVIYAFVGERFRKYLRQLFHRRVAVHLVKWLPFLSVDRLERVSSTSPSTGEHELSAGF
# Sequence of C-C chemokine receptor type 2 (P41597 whole entry): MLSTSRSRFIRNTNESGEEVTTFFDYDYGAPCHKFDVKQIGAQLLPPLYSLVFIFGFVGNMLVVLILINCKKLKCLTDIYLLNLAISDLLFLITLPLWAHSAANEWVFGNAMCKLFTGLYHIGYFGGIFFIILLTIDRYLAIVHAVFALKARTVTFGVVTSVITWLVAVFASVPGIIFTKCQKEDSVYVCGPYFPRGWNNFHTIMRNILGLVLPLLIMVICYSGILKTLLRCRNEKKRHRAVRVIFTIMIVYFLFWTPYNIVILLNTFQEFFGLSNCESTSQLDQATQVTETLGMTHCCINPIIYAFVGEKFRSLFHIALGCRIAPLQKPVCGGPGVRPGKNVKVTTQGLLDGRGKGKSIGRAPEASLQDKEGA
SMILES,IC50 [1] [nM],inhibition [2] [%]
Cc1ccc(CNC[C@H](NC(=O)CNC(=O)c2cc(NCC(C)C)cc(C(F)(F)F)c2)C(=O)NC(C)(C)C)c(C)c1,130,< 30
Cc1ccc(CNC[C@H](NC(=O)CNC(=O)c2cccc(C(F)(F)C(F)(F)F)c2)C(=O)NC(C)(C)C)c(C)c1,65,< 30
Cc1ccc(CNC[C@H](NC(=O)CNC(=O)c2cccc(C(F)(F)F)c2)C(=O)NCC2CC2)c(C)c1,60,< 30
COC(=O)[C@@H](CNC(=O)CNC(=O)c1cccc(C(F)(F)F)c1)NCc1ccc(C)cc1C,15000,< 30
Cc1ccc(CNC[C@H](NC(=O)CNC(=O)c2cccc(C(F)(F)F)c2)C(=O)NC2CCCC2)c(C)c1,99,< 30
CCC(C)(C)NC(=O)[C@H](CNCc1ccc(C)cc1C)NC(=O)CNC(=O)c1cccc(C(F)(F)F)c1,120,< 30
Cc1ccc(CNC[C@H](NC(=O)CNC(=O)c2cccc(C(F)F)c2)C(=O)NC(C)(C)C)c(C)c1,400,< 30
Cc1ccc(CNC[C@H](NC(=O)CNC(=O)c2cccc(C(F)(F)F)c2)C(=O)NCC(F)(F)F)c(C)c1,55,< 30
Cc1ccc(CNC[C@H](NC(=O)CNC(=O)c2cccc(C(F)(F)F)c2)C(C)C)c(C)c1,,< 30
CCNC(=O)[C@H](CCNCc1ccc(C)cc1C)NC(=O)CNC(=O)c1cccc(C(F)(F)F)c1,410,< 30
CC(C)(C)NC(=O)[C@H](CNCc1ccc(S(C)(=O)=O)cc1)NC(=O)CNC(=O)c1cccc(C(F)(F)F)c1,7200,< 30
CC(C)(C)NC(=O)[C@H](CNCc1ccc(Br)cc1)NC(=O)CNC(=O)c1cccc(C(F)(F)F)c1,1700,< 30
Cc1ccc(CNC[C@H](NC(=O)CNC(=O)c2cccc(C(F)(F)F)c2)C(=O)NC2CC2)c(C)c1,88,< 30
Cc1ccc(CNC[C@H](CO)NC(=O)CNC(=O)c2cccc(C(F)(F)F)c2)c(C)c1,2200,< 30
Cc1cc(N(C)C)ccc1CNC[C@H](NC(=O)CNC(=O)c1cccc(C(F)(F)F)c1)C(=O)NC(C)(C)C,36,< 30
Cc1ccc(CNC[C@H](NC(=O)CNC(=O)c2cc(OC(F)(F)F)ccc2N)C(=O)NC(C)(C)C)c(C)c1,28,< 30
Cc1ccc(CNCC[C@H](NC(=O)CNC(=O)c2cccc(C(F)(F)F)c2)C(N)=O)c(C)c1,3000,< 30
Cc1ccc(CNC[C@H](NC(=O)CNC(=O)c2cc(C(F)(F)F)ccc2NC(=O)C2CCCCC2)C(=O)NC(C)(C)C)c(C)c1,90,< 30
Cc1ccc(CNC[C@H](NC(=O)CNC(=O)c2cccc(C(F)(F)F)c2)C(=O)NC2(C)CC2)c(C)c1,100,< 30
Cc1ccc(CNC[C@H](NC(=O)CNC(=O)c2cccc(C(F)(F)F)c2)C(=O)NC(C)(C)CO)c(C)c1,190,< 30
Cc1ccc(CNC[C@H](NC(=O)CNC(=O)c2cccc(OC(F)(F)F)c2)C(=O)NC(C)(C)C)c(C)c1,190,< 30

SMILES,IC50 [1] [nM],inhibition [2] [%]
CN(C)c1ccc(CNC[C@H](NC(=O)CNC(=O)c2cccc(C(F)(F)F)c2)C(=O)NC(C)(C)C)cc1,430,< 30
CCNC(=O)C(C)(CNCc1ccc(C)cc1C)NC(=O)CNC(=O)c1cc(C(F)(F)F)ccc1N (racemic),8700,< 30
Cc1ccc(CNC[C@H](NC(=O)CNC(=O)c2cccc(C(F)(F)F)c2)C(=O)N2CCOCC2)c(C)c1,490,< 30
Cc1ccc(CNC[C@H](NC(=O)CNC(=O)c2cccc(C(F)(F)F)c2)C(=O)O)c(C)c1,5500,< 30
Cc1ccc(CNC[C@@H](NC(=O)CNC(=O)c2cccc(C(F)(F)F)c2)C(=O)NC(C)(C)C)c(C)c1,110,< 30
COC(=O)[C@H](CNCc1ccc(C)cc1C)NC(=O)CNC(=O)c1cccc(C(F)(F)F)c1,1500,< 30
COc1ccc(CNC[C@H](NC(=O)CNC(=O)c2cccc(C(F)(F)F)c2)C(=O)NC(C)(C)C)c(C)c1,47,< 30
Cc1ccc(CNC[C@@H](CO)NC(=O)CNC(=O)c2cccc(C(F)(F)F)c2)c(C)c1,320,< 30
CCNC(=O)[C@@H](NC(=O)CNC(=O)c1cccc(C(F)(F)F)c1)[C@@H](C)NCc1ccc(C)cc1C,130,< 30
CCNC(=O)[C@@H](CNCc1ccc(C)cc1C)NC(=O)CNC(=O)c1cccc(C(F)(F)F)c1,560,< 30
Cc1ccc(CNC[C@H](NC(=O)CNC(=O)c2cccc(C(F)(F)F)c2)C(=O)Nc2ccccc2)c(C)c1,1200,< 30
Cc1ccc(CNC[C@H](NC(=O)CNC(=O)c2cccc(C(F)(F)F)c2)C(=O)NC2CCC2)c(C)c1,97,< 30
COC(=O)[C@@H](CNCc1ccc(C)cc1C)NC(=O)CNC(=O)c1cccc(C(F)(F)F)c1,1000,< 30
Cc1ccc(CNC[C@H](NC(=O)CNC(=O)c2cccc(C(F)(F)F)c2)C(=O)NC(C)(C)C)cc1[N+](=O)[O-],670,< 30
Cc1cc(C#N)ccc1CNC[C@H](NC(=O)CNC(=O)c1cccc(C(F)(F)F)c1)C(=O)NC(C)(C)C,900,< 30
CCNC(=O)[C@H](CCN(C)Cc1ccc(C)cc1C)NC(=O)CNC(=O)c1cccc(C(F)(F)F)c1,150,< 30
Cc1cc(Br)ccc1CNC[C@H](NC(=O)CNC(=O)c1cccc(C(F)(F)F)c1)C(=O)NC(C)(C)C,160,< 30
C=CCNC(=O)[C@H](CNCc1ccc(C)cc1C)NC(=O)CNC(=O)c1cccc(C(F)(F)F)c1,200,< 30
COc1ccc(CNC[C@H](NC(=O)CNC(=O)c2cccc(C(F)(F)F)c2)C(=O)NC(C)(C)C)cc1,1100,< 30
CNc1cc(C(=O)NCC(=O)N[C@@H](CNCc2ccc(C)cc2C)C(=O)NC(C)(C)C)cc(C(F)(F)F)c1,16,< 30
CCOC(=O)Nc1cc(C(=O)NCC(=O)N[C@@H](CNCc2ccc(C)cc2C)C(=O)NC(C)(C)C)cc(C(F)(F)F)c1,310,< 30

SMILES,IC50 [1] [nM],inhibition [2] [%]
Cc1ccc(CNC[C@H](NC(=O)CNC(=O)c2cccc(C(F)(F)F)c2)C(=O)NCc2ccccc2)c(C)c1,7000,< 30
Cc1ccc(CNC[C@H](NC(=O)CNC(=O)c2cccc(C(F)(F)F)c2)C(=O)NC2CCCCC2)c(C)c1,150,< 30
CCc1ccc(CNC[C@H](NC(=O)CNC(=O)c2cccc(C(F)(F)F)c2)C(=O)NC(C)(C)C)cc1,530,< 30
Cc1ccc(CNC[C@H](NC(=O)CNC(=O)c2cc(C(F)(F)F)ccc2NCC(C)C)C(=O)NC(C)(C)C)c(C)c1,23,< 30
Cc1ccc(CNC[C@@H](C)NC(=O)CNC(=O)c2cccc(C(F)(F)F)c2)c(C)c1,,< 30
Cc1ccc(CNC[C@H](NC(=O)CNC(=O)c2cccc(C(F)(F)F)c2)C(=O)NC(C)C)c(C)c1,170,< 30
CNC(=O)[C@H](CNCc1ccc(C)cc1C)NC(=O)CNC(=O)c1cccc(C(F)(F)F)c1,230,< 30
CCc1ccccc1CNC[C@H](NC(=O)CNC(=O)c1cccc(C(F)(F)F)c1)C(=O)NC(C)(C)C,380,< 30
CCNC(=O)[C@H](CNCc1ccc(C)cc1C)NC(=O)CNC(=O)c1cccc(C(F)(F)F)c1,110,< 30
CON(C)C(=O)[C@H](CNCc1ccc(C)cc1C)NC(=O)CNC(=O)c1cccc(C(F)(F)F)c1,110,< 30
Cc1ccc(CNC[C@H](NC(=O)CNC(=O)c2cccc(C(F)(F)F)c2)C(=O)NC(C)(C)C)cc1N,120,< 30
Cc1ccc(CNC[C@H](NC(=O)CNC(=O)c2cccc(SC(F)(F)F)c2)C(=O)NC(C)(C)C)c(C)c1,150,< 30
CCNC(=O)[C@@H](CNC(=O)CNC(=O)c1cccc(C(F)(F)F)c1)NCc1ccc(C)cc1C,22000,< 30
Cc1ccc(CNC[C@H](NC(=O)CNC(=O)c2cccc(C(F)(F)F)c2)C(=O)N2CCCC2)c(C)c1,260,< 30
CCc1ccc(CNC[C@H](NC(=O)CNC(=O)c2cccc(C(F)(F)F)c2)C(=O)NC(C)(C)C)c(C)c1,36,< 30
COc1cc(C)c(CNC[C@H](NC(=O)CNC(=O)c2cccc(C(F)(F)F)c2)C(=O)NC(C)(C)C)cc1C,1300,< 30
CCCCc1ccc(CNC[C@H](NC(=O)CNC(=O)c2cccc(C(F)(F)F)c2)C(=O)NC(C)(C)C)cc1,5600,< 30
Cc1ccccc1CNC[C@H](NC(=O)CNC(=O)c1cccc(C(F)(F)F)c1)C(=O)NC(C)(C)C,400,< 30
Cc1ccc(CNC[C@@H](NC(=O)CNC(=O)c2cccc(C(F)(F)F)c2)C(N)=O)c(C)c1,630,< 30
Cc1ccc(CNC[C@H](NC(=O)CNC(=O)c2cccc(C(F)(F)F)c2)C(=O)N(C)C)c(C)c1,250,< 30
